# Reference: ChEMBL document CHEMBL1138850, “Synthesis of 2-methyl-3-indolylacetic derivatives as anti-inflammatory agents that inhibit preferentially cyclooxygenase 1 without gastric damage” (2006)
# Calls of active or inactive are those of the source. The calls are words filed in the database; no cut-off is given here.
# Columns and labels:
# [1] = target: T1, Prostaglandin G/H synthase 1 (Mus musculus) (UniProt P22437); assay: Activity at COX1 assessed as inhibition of arachidonic acid-induced PGE2 production in J774 cells at 100 uM; format: cell-based
# T1 sequence (whole entry): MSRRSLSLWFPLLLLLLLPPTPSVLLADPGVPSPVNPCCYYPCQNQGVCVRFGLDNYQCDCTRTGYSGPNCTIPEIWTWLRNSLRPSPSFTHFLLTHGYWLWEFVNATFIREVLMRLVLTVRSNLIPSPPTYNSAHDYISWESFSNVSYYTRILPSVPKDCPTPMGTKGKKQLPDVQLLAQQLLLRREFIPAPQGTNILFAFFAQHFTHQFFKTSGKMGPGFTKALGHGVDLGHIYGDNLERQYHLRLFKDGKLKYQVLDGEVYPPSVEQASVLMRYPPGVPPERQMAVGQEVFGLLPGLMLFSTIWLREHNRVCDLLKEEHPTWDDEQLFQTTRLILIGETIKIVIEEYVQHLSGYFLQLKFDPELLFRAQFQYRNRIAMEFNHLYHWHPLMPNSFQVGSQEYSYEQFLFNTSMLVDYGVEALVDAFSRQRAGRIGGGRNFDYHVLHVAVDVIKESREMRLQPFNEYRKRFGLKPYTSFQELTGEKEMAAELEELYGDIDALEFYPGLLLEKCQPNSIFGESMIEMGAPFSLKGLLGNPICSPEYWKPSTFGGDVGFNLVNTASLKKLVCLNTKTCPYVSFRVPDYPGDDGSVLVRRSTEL
# How it was run: (§1)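 Murine J774 macrophages were grown in DMEM with 10% FBS, adhered for 2 h at 37 °C, then switched to serum-free medium. Cells were pretreated with compound (0.01-100 µM, ethanol vehicle) for 15 min, then given 15 µM arachidonic acid for 30 min at 37 °C. Supernatant PGE2 was measured by radioimmunoassay. Triplicate wells; % inhibition vs control, mean of three experiments.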
# [2] = target: T1, Prostaglandin G/H synthase 1 (Mus musculus); assay: Activity at COX1 assessed as inhibition of arachidonic acid-induced PGE2 production in J774 cells at 10 uM; format: cell-based; how it was run: as §1
# Mus musculus [3] = assay: Antiinflammatory activity in carrageenan-induced mouse paw edema; format: functional, organism-based
# How it was run: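 Mice (18-20 g), lightly anesthetized with enflurane, were dosed 1 h before subplantar 1% carrageenan in the left footpad. Paw volume was read by hydroplethysmometer before injection and at 2, 4, 6, 24, 48 and 72 h. Edema was taken as the increase over basal volume.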
# [4] = target: T1, Prostaglandin G/H synthase 1 (Mus musculus); assay: Activity at COX1 assessed as inhibition of arachidonic acid-induced PGE2 production in J774 cells; format: cell-based; how it was run: as §1
# Mus musculus [5] = organism: Mus musculus; assay: Analgesic activity in mouse by formalin paw licking assay at 15-45 mins; format: functional, organism-based
# How it was run: (§2)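 Mice (18-20 g) were dosed 1 h before intraplantar 5% formalin (10 µL), given under light enflurane anesthesia. A blinded observer scored paw licking in two phases: 0-15 min and 15-45 min.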
# Mus musculus [6] = organism: Mus musculus; assay: Analgesic activity in Swiss mouse by acetic acid-induced writhing test; format: functional, organism-based
# How it was run: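 Male mice (25-30 g) received 0.6% acetic acid intraperitoneally and were caged singly. Writhes were counted over 15 min, starting from the first writhing movement.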
# Mus musculus [7] = organism: Mus musculus; assay: Analgesic activity in mouse by formalin paw licking assay at 0-15 mins; format: functional, organism-based; how it was run: as §2
# Rattus norvegicus = assay: Gastric damage in rat at 100 mg/kg, po by GI damage assay; format: functional
# How it was run: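 Rats (120-140 g) were fasted 18 h with water allowed, then dosed orally at 100 mg/kg; a vehicle group was included, six rats per group. After 5 h, stomachs were excised under pentobarbital. A blinded observer summed lesion lengths in mm per stomach. Analysis: Kruskal-Wallis with Dunn's post-test.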
# [8] = target: T1, Prostaglandin G/H synthase 1 (Mus musculus); assay: Activity at COX1 assessed as inhibition of arachidonic acid-induced PGE2 production in J774 cells at 0.01 uM; format: cell-based; how it was run: as §1
# [9] = target: T1, Prostaglandin G/H synthase 1 (Mus musculus); assay: Activity at COX1 assessed as inhibition of arachidonic acid-induced PGE2 production in J774 cells at 0.1 uM; format: cell-based; how it was run: as §1
# [10] = target: T1, Prostaglandin G/H synthase 1 (Mus musculus); assay: Activity at COX1 assessed as inhibition of arachidonic acid-induced PGE2 production in J774 cells at 1 uM; format: cell-based; how it was run: as §1
# [11] = target: T2, Prostaglandin G/H synthase 2 (Mus musculus) (UniProt Q05769); assay: Activity at COX2 assessed as inhibition of arachidonic acid-induced PGE2 production in LPS-stimulated J774 cells at 100 uM; format: cell-based
# T2 sequence (whole entry): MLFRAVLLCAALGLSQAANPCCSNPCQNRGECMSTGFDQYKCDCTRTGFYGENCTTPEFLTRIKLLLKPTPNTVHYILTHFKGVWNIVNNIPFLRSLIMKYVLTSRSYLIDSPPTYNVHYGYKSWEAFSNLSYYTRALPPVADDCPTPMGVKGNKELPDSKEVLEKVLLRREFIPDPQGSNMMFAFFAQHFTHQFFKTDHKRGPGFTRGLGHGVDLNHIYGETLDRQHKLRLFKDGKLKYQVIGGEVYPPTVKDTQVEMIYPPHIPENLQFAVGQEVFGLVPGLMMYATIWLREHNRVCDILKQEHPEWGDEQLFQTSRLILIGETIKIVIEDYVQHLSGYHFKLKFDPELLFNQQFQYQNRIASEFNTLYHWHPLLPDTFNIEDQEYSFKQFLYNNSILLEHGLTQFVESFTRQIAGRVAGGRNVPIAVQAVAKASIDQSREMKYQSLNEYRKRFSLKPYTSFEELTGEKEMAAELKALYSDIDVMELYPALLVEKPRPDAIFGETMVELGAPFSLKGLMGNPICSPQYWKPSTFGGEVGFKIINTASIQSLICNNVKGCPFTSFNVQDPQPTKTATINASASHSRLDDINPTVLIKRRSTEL
# How it was run: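 J774 cells were induced with S. typhosa LPS (10 µg/mL, 24 h) to express COX-2. Medium was replaced with fresh medium holding 15 µM arachidonic acid, with or without compound (0.01-100 µM, ethanol vehicle), for 30 min at 37 °C. Supernatant PGE2 was measured by radioimmunoassay. Triplicate wells; % inhibition vs control, mean of three experiments.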
inhibition [1] [%],inhibition [2] [%],Activity [4],Activity [1],Activity [2],Activity [8],Activity [9],Activity [10],inhibition [11] [%],Compound,Activity (Mus musculus [3]),Activity (Mus musculus [5]),Activity (Mus musculus [6]),Activity (Mus musculus [7]),Activity (Rattus norvegicus)
64,57,Dose-dependent effect,–,–,–,–,–,–,COc1ccc2c(c1)c(CC(=O)O)c(C)n2C1CCN(C)CC1,Active,Active,Dose-dependent effect,inactive,inactive
–,–,–,inactive,inactive,inactive,inactive,inactive,–,CCOC(=O)Cc1c(C)n(C2CCN(C)CC2)c2ccc(OC(C)=O)cc12,–,–,–,–,–
–,–,–,inactive,inactive,inactive,inactive,inactive,–,Cc1c(CC(=O)O)c2cc(O)ccc2n1C1CCN(C)CC1,–,–,–,–,–
58,37,Dose-dependent effect,–,–,–,–,–,24,CCOC(=O)Cc1c(C)n(C2CCN(C)CC2)c2ccc(OC)cc12,Active,Active,Dose-dependent effect,inactive,0.6 mm
88,75,Dose-dependent effect,–,–,–,–,–,–,COc1ccc2c(c1)c(CC(=O)O)c(C)n2C(=O)c1ccc(Cl)cc1 [INDOMETHACIN],Active,–,–,–,50 mm
